Experimental data of several laboratories.
Protocols differ between the studies behind these lines.
SIRT3: NAD-dependent protein deacetylase sirtuin-3, mitochondrial (SIRT3, Homo sapiens, UniProt Q9NTG7)
PTGS1: Prostaglandin G/H synthase 1 (PTGS1, Ovis aries, UniProt P05979)
GABRA1: Gamma-aminobutyric acid receptor subunit alpha-1 (GABRA1, Homo sapiens, UniProt P14867)

CCCCCC1CC(=O)c2cc(Br)cc(Br)c2O1 (stereo not shown) — inhibition (SIRT3; enzyme activity; inhibitor; fluorescence; 200 µM): 6.5%
CCN(Cc1ccccc1C(F)(F)F)C(=O)C1CCN(S(=O)(=O)c2ccc3[nH]ncc3c2)CC1 — inhibition (Androgen receptor (Ar, Rattus norvegicus, UniProt P15207); ligand displacement; radioligand; 10 µM): 11%
CCCCCC1CC(=O)c2ccc(F)cc2O1 (stereo not shown) — inhibition (SIRT3; enzyme activity; inhibitor; fluorescence; 200 µM): 2.2%
C=CN1CCCn2c1nc1c2c(=O)n(C)c(=O)n1C — inhibition (Adenosine receptor A2a (Adora2a, Rattus norvegicus, UniProt P30543); ligand displacement; radioligand; 25 µM; cell membranes): 47%
CCCCCC1CCc2cc(Cl)cc(Br)c2O1 (stereo not shown) — inhibition (SIRT3; enzyme activity; inhibitor; fluorescence; 200 µM): 1.2%
CC(=S)NCCCC[C@H](NC(=O)OCc1ccccc1)C(=O)N[C@@H](Cc1c[nH]c2ccccc12)C(=O)N[C@@H](CCCCN)C(N)=O — inhibition (SIRT3; enzyme activity; inhibitor; 10 µM): 59%
O=C(Nc1ccc(F)cc1)Nc1cccc(C(=O)Nc2ccc3[nH]ncc3c2)c1 — inhibition (BDNF/NT-3 growth factors receptor (NTRK2, Homo sapiens, UniProt Q16620); enzyme activity; inhibitor; FRET; 1 µM): 16.8%
CCCCCCCCCCCCNC(=S)NCCCC[C@H](NS(C)(=O)=O)C(=O)N[C@H](C)C(=O)N[C@@H](CCCNC(=N)N)C(=O)O — inhibition (SIRT3; enzyme activity; inhibitor; 100 µM): 34%
C[C@@H]1O[C@@H](OC[C@H]2O[C@@H](Oc3c(-c4ccc(O)cc4)oc4cc(O)cc(O)c4c3=O)[C@H](O[C@@H]3O[C@H](CO)[C@@H](O)[C@H](O)[C@H]3O)[C@@H](O)[C@@H]2O)[C@H](O)[C@H](O)[C@H]1O — inhibition (PTGS1; enzyme activity; inhibitor; absorbance; 50 µM): 72.6%
CCCCNC(=S)NCCCC[C@H](NS(=O)(=O)c1cccc(F)c1)C(=O)N[C@@H](Cc1c[nH]c2ccccc12)C(=O)NC1CCC1 — inhibition (SIRT3; enzyme activity; inhibitor; 1 µM): 16%
CCCCCC1CC(=O)c2cc(F)cc(F)c2O1 (stereo not shown) — inhibition (SIRT3; enzyme activity; inhibitor; fluorescence; 200 µM): 9.6%
CCCCCCCCCCCCNC(=S)NCCCC[C@H](NC(=O)C1CCCCC1)C(=O)N[C@H](C)C(=O)N[C@@H](CCCNC(=N)N)C(N)=O — inhibition (SIRT3; enzyme activity; inhibitor; 10 µM): 41%
Oc1cccc(Nc2nc(-c3ccc(F)cc3F)cs2)c1 — inhibition (GABRA1; cell-free assay; 10 µM): -27.3%
CN(C)C1CCN(CC#Cc2nn(C3CCCC3)c3nc(NCc4ccccc4)ncc23)C1 (stereo not shown) — inhibition (Ribosomal protein S6 kinase alpha-3 (RPS6KA3, Homo sapiens, UniProt P51812); enzyme activity; inhibitor; FRET; 1 µM): 2%
CCCCCC1CC(=O)c2cc(OC)ccc2O1 (stereo not shown) — inhibition (SIRT3; enzyme activity; inhibitor; fluorescence; 200 µM): 9.5%
NC(=O)CCNC(=S)NCCCC[C@H](NS(=O)(=O)c1cccc(F)c1)C(=O)N[C@@H](Cc1c[nH]c2ccccc12)C(=O)NC1CCC1 — inhibition (SIRT3; enzyme activity; inhibitor; 10 µM): 30%
CC(=S)NCCCC[C@H](NC(=O)OCc1ccccc1)C(=O)N[C@@H](Cc1c[nH]c2ccccc12)C(=O)N[C@@H](CC(N)=O)C(N)=O — inhibition (SIRT3; enzyme activity; inhibitor; 10 µM): 14%
CC(C)C1CC(=O)c2cc(Cl)cc(Br)c2O1 (stereo not shown) — inhibition (SIRT3; enzyme activity; inhibitor; fluorescence; 200 µM): 4.4%
C[C@@H]1O[C@@H](O[C@H]2[C@H](Oc3c(-c4ccc(O)cc4)oc4cc(O)cc(O)c4c3=O)O[C@H](CO[C@@H]3O[C@H](CO)[C@@H](O)[C@H](O)[C@H]3O)[C@@H](O)[C@@H]2O)[C@H](O)[C@H](O)[C@H]1O — inhibition (PTGS1; enzyme activity; inhibitor; absorbance; 50 µM): 76.2%
O=C1CC(CCNC(=S)NCCCC[C@H](NS(=O)(=O)c2cccc(F)c2)C(=O)N[C@@H](Cc2c[nH]c3ccccc23)C(=O)NC2CCC2)=NO1 — inhibition (SIRT3; enzyme activity; inhibitor; 10 µM): 40%
Cc1ccc(C(=O)Nc2ccc(S(=O)(=O)O)c3cc(S(=O)(=O)O)cc(S(=O)(=O)O)c23)cc1NC(=O)c1cccc(NC(=O)Nc2cccc(C(=O)Nc3cc(C(=O)Nc4ccc(S(=O)(=O)O)c5cc(S(=O)(=O)O)cc(S(=O)(=O)O)c45)ccc3C)c2)c1 — inhibition (SIRT3; enzyme activity; inhibitor; 100 µM): 6%
O=c1c(O[C@@H]2O[C@H](CO)[C@@H](O)[C@H](O)[C@H]2O)c(-c2ccc(O)cc2)oc2cc(O)cc(O)c12 — inhibition (PTGS1; enzyme activity; inhibitor; absorbance; 50 µM): 66.9%
O=C(O)Cc1ccccc1OP(=O)(O)O — inhibition (Signal transducer and activator of transcription 5A, SH2 (Homo sapiens, UniProt P42229); ligand displacement; FP; 100 µM): 40%
CCCCCCCCCCCCNC(=S)NCCCC[C@H](NC(=O)OCc1ccccc1)C(=O)N[C@@H](Cc1c[nH]c2ccccc12)C(=O)N[C@@H](CCC(=O)O)C(N)=O — inhibition (SIRT3; enzyme activity; inhibitor; 10 µM): 21%
O=C(c1ccc(Cl)cc1)N(Cc1ccccc1)C1CCCCC1 — inhibition (GABRA1; cell-free assay; 10 µM): -34.8%
O=C(NC1CCC1)[C@H](Cc1c[nH]c2ccccc12)NC(=O)[C@H](CCCCNC(=S)NCc1n[nH]c(=S)o1)NS(=O)(=O)c1cccc(F)c1 — inhibition (SIRT3; enzyme activity; inhibitor; 30 µM): 12%
CCCCCCCCCCCCNC(=S)NCCCC[C@H](NC(=O)OCc1ccccc1)C(=O)N[C@@H](Cc1c[nH]c2ccccc12)C(=O)N[C@@H](CCCCN)C(N)=O — inhibition (SIRT3; enzyme activity; inhibitor; 10 µM): 21%
Cc1ccc(S(=O)(=O)n2cc(CCC3CC(=O)c4cc(Cl)cc(Br)c4O3)c3ccccc32)cc1 (stereo not shown) — inhibition (SIRT3; enzyme activity; inhibitor; fluorescence; 200 µM): 13%
COc1cc(NC(C)=O)c(Cl)cc1C(=O)Nc1nccs1 — inhibition (GABRA1; cell-free assay; 10 µM): -34.8%
CN1CCN(CCCOc2ccc(=O)n(-c3ccc(Cl)c(Cl)c3)n2)CC1 — inhibition (Transient receptor potential cation channel subfamily V member 1 (TRPV1, Homo sapiens, UniProt Q8NER1); ligand displacement; 1 µM): 17.1%
C[C@@H](NC(=O)[C@H](CCCCNC(=O)C(F)(F)F)NS(C)(=O)=O)C(=O)N[C@@H](CCCNC(=N)N)C(N)=O — inhibition (SIRT3; enzyme activity; inhibitor; 100 µM): 10%
COc1ccc2c(c1)C(CC(=O)O)=C/C2=C\c1ccc(-c2ccccc2)cc1 — inhibition (PTGS1; enzyme activity; inhibitor; 4 µM): 49%
CCCCCC1CC(=O)c2cc([N+](=O)[O-])ccc2O1 (stereo not shown) — inhibition (SIRT3; enzyme activity; inhibitor; fluorescence; 200 µM): 16%
Cc1ncc([N+](=O)[O-])n1C(=NO)c1ccccc1C(F)(F)F — inhibition (Fas-activated serine/threonine kinase (Homo sapiens, UniProt Q14296); enzyme activity; inhibitor; 10 µM): 7.77%
